Calls of active or inactive are those of the source.
What was measured:
[1] = target: Pyroglutamylated RF-amide peptide receptor (Homo sapiens) (UniProt Q96P65); test: Inhibition of human GPR103 receptor at 10 uM by radioligand displacement assay
Summary of the method: (§1)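 LeadProfilingScreen panel of 68 in vitro enzyme and receptor assays. Compound tested at 10 μM in duplicate.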

[2] = target: Neuropeptide Y receptor type 1 (Homo sapiens) (UniProt P25929); test: Inhibition of human Neuropeptide Y Y1 receptor at 10 uM by radioligand displacement assay; summary of the method: as §1
Sequence of Neuropeptide Y receptor type 1 (Homo sapiens) (P25929 whole entry): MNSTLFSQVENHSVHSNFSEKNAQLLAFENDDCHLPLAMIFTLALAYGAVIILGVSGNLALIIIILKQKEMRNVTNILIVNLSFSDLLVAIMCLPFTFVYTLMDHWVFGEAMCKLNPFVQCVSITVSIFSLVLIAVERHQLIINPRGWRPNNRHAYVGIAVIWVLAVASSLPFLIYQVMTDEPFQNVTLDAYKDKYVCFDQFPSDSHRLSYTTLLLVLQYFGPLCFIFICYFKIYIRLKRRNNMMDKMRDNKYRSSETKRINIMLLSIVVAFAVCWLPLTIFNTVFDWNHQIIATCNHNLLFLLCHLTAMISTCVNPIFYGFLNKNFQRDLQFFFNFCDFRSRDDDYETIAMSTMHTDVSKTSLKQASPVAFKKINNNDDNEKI

[3] = target: Endothelin-1 receptor (Homo sapiens) (UniProt P25101); test: Inhibition of human endothelin ETA at 10 uM by radioligand displacement assay
Sequence of Endothelin-1 receptor (Homo sapiens) (P25101 whole entry): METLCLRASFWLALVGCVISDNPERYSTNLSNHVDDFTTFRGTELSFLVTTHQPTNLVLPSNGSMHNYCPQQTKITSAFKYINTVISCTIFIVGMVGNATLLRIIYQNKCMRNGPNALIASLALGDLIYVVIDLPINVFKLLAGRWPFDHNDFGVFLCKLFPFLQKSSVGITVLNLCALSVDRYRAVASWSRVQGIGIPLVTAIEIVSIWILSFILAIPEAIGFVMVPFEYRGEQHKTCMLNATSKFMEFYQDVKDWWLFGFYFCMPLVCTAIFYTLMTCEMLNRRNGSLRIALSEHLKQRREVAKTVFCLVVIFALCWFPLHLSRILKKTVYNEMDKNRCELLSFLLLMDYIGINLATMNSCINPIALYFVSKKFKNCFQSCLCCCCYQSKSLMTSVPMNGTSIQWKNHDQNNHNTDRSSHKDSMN
Summary of the method: (§2)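 Single concentration of 10 μM, tested in duplicate as part of a contracted panel of 68 in vitro enzyme and receptor assays. The panel covers common adverse CNS, cardiovascular, pulmonary and genotoxic targets.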

[4] = system: Superoxide dismutase [Cu-Zn] (Homo sapiens), P00441 [G94A]; test: Inhibition of SOD1 G93A mutant aggregation-induced cytotoxicity in human SH-SY5Y cells by cytotoxicity protection assay; assay type: cell-based
Sequence of Superoxide dismutase [Cu-Zn] (Homo sapiens), P00441 [G94A] (P00441 whole entry G94A): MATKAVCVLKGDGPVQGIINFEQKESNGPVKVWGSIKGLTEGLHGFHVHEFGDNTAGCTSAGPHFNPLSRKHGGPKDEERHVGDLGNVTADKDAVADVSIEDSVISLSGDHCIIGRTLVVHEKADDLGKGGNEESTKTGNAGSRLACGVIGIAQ

Homo sapiens [5] = organism: Homo sapiens; test: Inhibition of human dopamine D4.2 receptor at 10 uM by radioligand displacement assay; summary of the method: as §2
Rattus norvegicus [6] = organism: Rattus norvegicus; test: Inhibition of rat N-type calcium channel at 10 uM by radioligand displacement assay; summary of the method: as §2
Homo sapiens [7] = organism: Homo sapiens; test: Inhibition of human Sigma delta2 receptor at 10 uM by radioligand displacement assay; summary of the method: as §1
[8] = Half life in human microsomes at 5 uM incubated for 1 hr at 37 degC in presence of NADPH; assay type: ADME, Microsome; settings: 1 h, 5 µM
Mus musculus [9] = test: Neuroprotective activity in SOD1 G93A mutant B6SJL mouse ALS model assessed as life extension at 1 mg/kg administered qd for 1 week (reference value: 125.7 +/- 4.9 days); assay type: functional
Rattus norvegicus [10] = organism: Rattus norvegicus; test: Inhibition of rat imidazoline I2 receptor at 10 uM by radioligand displacement assay; summary of the method: as §2
Mus musculus [11] = test: Neuroprotective activity in SOD1 G93A mutant B6SJL mouse ALS model assessed as life extension at 10 mg/kg administered qd for 1 week (reference value: 125.7 +/- 4.9 days); assay type: functional
[12] = target: Sodium-dependent dopamine transporter (Homo sapiens) (UniProt Q01959); test: Inhibition of human dopamine transporter at 10 uM by radioligand displacement assay; summary of the method: as §2
Mus musculus [13] = organism: Mus musculus; test: Inhibition of mouse IL-1 at 10 uM by radioligand displacement assay; summary of the method: as §2
[14] = AUClast in Sprague-Dawley rat at 1 mg/kg, iv; assay type: ADME, organism-based; design: dose 1 mg/kg, route intravenous, time 0 - last; settings: plasma
Summary of the method: (§3)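 Sprague-Dawley rats given a single 1 mg/kg bolus, intravenous or oral. Plasma PK parameters (AUC, dose-normalised AUC, half-life, clearance, Vss, Cmax, Tmax, oral bioavailability) derived from plasma levels.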

[15] = Clearance in Sprague-Dawley rat at 1 mg/kg, iv; assay type: ADME, organism-based; design: dose 1 mg/kg, route intravenous; settings: in vivo; summary of the method: as §3
[16] = target: Alpha-1D adrenergic receptor (Homo sapiens) (UniProt P25100); test: Inhibition of human adrenergic alpha1D receptor at 10 uM by radioligand displacement assay; summary of the method: as §1
Sequence of Alpha-1D adrenergic receptor (Homo sapiens) (P25100 whole entry): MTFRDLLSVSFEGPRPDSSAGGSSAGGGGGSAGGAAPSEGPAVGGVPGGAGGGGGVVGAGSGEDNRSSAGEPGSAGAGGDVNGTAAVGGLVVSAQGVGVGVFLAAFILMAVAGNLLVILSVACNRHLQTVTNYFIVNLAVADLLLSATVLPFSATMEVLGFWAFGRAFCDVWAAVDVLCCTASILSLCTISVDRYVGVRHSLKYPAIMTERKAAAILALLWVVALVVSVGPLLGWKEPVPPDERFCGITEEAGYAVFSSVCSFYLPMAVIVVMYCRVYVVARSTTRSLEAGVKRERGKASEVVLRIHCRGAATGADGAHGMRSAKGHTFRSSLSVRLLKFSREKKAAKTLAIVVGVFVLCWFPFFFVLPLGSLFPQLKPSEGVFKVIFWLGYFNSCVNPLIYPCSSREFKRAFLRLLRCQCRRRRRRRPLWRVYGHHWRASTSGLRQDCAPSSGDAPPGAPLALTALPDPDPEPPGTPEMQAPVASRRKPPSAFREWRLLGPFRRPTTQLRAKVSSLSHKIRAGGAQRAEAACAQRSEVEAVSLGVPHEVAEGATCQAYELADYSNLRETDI

Mus musculus [17] = test: Neuroprotective activity in SOD1 G93A mutant B6SJL mouse ALS model assessed as life extension administered qd starting at 6 weeks of age throughout life
Rattus norvegicus [18] = organism: Rattus norvegicus; test: Inhibition of rat purinergic P2Y receptor at 10 uM by radioligand displacement assay; summary of the method: as §2
[19] = Plasma concentration in B6SJL mouse at 300 mg/kg after 3 hrs by mass spectrometry; assay type: ADME, organism-based; design: dose 300 mg/kg
Summary of the method: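 B6SJL mice were given a single 300 mg/kg intraperitoneal bolus. Blood and brain were collected at 0, 1, 3, 6, 12 and 24 h, flash-frozen in liquid nitrogen and stored at -80 °C. Samples were analyzed by mass spectrometry with ESI ionization in MRM mode.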

Plasma = test: Plasma protein binding in human; assay type: ADME, cell-free
[20] = target: Substance-P receptor (Homo sapiens) (UniProt P25103); test: Inhibition of human tachykinin NK1 receptor at 10 uM by radioligand displacement assay; summary of the method: as §2
[21] = target: L-type calcium channel, dihydropyridine site (Rattus norvegicus, UniProt P22002+P27732+Q02485); test: Inhibition of rat calcium channel L-type, dihydropyridine site at 10 uM by radioligand displacement assay; summary of the method: as §2
Caco-2 = test: Apparent permeability from apical to basolateral side in human Caco2 cells; assay type: ADME, cell-based
Oryctolagus cuniculus = organism: Oryctolagus cuniculus; test: Inhibition of rabbit Purinergic P2X receptor at 10 uM by radioligand displacement assay; assay type: tissue-based; summary of the method: as §2
[22] = target: Glutamate NMDA receptor (Rattus norvegicus) (UniProt P35439+Q00959+Q00960+Q00961+Q62645+Q8VHN2+Q9R1M7); test: Inhibition of rat NMDA receptor glutamate binding site at 10 uM by radioligand displacement assay; assay type: protein-complex assay; summary of the method: as §2
[23] = Efflux ratio of permeability from basolateral to apical side over apical to basolateral side in human Caco2 cells; assay type: ADME, cell-based; settings: Caco-2
[24] = target: Kappa-type opioid receptor (Homo sapiens) (UniProt P41145); test: Inhibition of human kappa-type opioid receptor at 10 uM by radioligand displacement assay; summary of the method: as §2
Cytochrome P450 2C19 = Cytochrome P450 2C19 (Homo sapiens, UniProt P33261); test: Inhibition of CYP2C19; assay type: ADME
Summary of the method: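 Reversible inhibition of CYP isozymes in human liver microsomes, each isozyme with a single probe substrate. CYP3A4 tested with both testosterone and midazolam. IC50 determined.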

Rattus norvegicus [25] = test: Oral bioavailability in Sprague-Dawley rat at 1 mg/kg; assay type: ADME, organism-based; settings: in vivo
Summary of the method: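 Sprague-Dawley rats received a single bolus of 1 mg/kg, given both intravenously and orally. Plasma PK parameters, including oral bioavailability (F%), were derived from the two routes.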

Cerebral cortex neuron = test: Cytoprotection in rat Primary cortical neurons incubated for 24 hrs and measured 72 hrs post compound dose by cytotoxicity protection assay; assay type: functional, cell-based
Summary of the method: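 Primary cortical neurons from E18 Sprague-Dawley or Fischer 344 rat brain, dissociated with papain (2 mg/mL, 30 min, 37 °C), plated on poly-D-lysine at 20,000 cells/well, cultured 5 days (~90% neurons). Six-point dose response from 100 μM top, roughly one-third dilutions; 24 h pre-incubation, then MG132 100 nM. Viability read 48 h later by Calcein-AM (1 μM, 20 min, RT) fluorescence. Active = viability ≥5 SD above MG132 controls.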

[26] = target: Melatonin receptor type 1A (Homo sapiens) (UniProt P48039); test: Inhibition of human MT1 receptor at 10 uM by radioligand displacement assay; summary of the method: as §1
Sequence of Melatonin receptor type 1A (Homo sapiens) (P48039 whole entry): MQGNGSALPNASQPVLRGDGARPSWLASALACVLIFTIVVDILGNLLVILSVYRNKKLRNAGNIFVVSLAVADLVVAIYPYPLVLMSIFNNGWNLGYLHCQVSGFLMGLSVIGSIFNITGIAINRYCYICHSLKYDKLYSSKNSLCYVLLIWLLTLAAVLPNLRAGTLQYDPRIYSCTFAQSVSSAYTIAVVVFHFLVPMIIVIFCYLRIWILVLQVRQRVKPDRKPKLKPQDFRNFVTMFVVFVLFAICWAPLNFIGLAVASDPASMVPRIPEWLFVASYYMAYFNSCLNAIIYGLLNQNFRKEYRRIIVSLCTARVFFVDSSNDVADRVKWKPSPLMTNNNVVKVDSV

[27] = Toxicity in ip dosed wild type mouse administered twice daily; assay type: organism-based; settings: in vivo
Summary of the method: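 Tolerability was tested in wild-type mice by i.p. injection twice daily. Each injection increased the dose one-fold, up to 75 mg/kg.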

[28] = target: Delta-type opioid receptor (Homo sapiens) (UniProt P41143); test: Inhibition of human delta-type opioid receptor at 10 uM by radioligand displacement assay; summary of the method: as §1
Sequence of Delta-type opioid receptor (Homo sapiens) (P41143 whole entry): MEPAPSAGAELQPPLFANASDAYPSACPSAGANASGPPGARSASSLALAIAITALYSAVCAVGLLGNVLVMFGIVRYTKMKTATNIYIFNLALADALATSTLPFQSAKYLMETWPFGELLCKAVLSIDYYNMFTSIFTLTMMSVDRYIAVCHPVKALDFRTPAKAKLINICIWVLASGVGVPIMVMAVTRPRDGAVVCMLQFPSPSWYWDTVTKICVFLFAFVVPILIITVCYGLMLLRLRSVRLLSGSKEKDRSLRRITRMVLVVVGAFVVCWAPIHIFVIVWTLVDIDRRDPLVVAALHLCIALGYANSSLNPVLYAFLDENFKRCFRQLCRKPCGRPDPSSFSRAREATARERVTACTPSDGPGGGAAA

[29] = target: Estrogen receptor (Homo sapiens) (UniProt P03372); test: Inhibition of human estrogen receptor-alpha at 10 uM by radioligand displacement assay; summary of the method: as §2
Sequence of Estrogen receptor (Homo sapiens) (P03372 whole entry): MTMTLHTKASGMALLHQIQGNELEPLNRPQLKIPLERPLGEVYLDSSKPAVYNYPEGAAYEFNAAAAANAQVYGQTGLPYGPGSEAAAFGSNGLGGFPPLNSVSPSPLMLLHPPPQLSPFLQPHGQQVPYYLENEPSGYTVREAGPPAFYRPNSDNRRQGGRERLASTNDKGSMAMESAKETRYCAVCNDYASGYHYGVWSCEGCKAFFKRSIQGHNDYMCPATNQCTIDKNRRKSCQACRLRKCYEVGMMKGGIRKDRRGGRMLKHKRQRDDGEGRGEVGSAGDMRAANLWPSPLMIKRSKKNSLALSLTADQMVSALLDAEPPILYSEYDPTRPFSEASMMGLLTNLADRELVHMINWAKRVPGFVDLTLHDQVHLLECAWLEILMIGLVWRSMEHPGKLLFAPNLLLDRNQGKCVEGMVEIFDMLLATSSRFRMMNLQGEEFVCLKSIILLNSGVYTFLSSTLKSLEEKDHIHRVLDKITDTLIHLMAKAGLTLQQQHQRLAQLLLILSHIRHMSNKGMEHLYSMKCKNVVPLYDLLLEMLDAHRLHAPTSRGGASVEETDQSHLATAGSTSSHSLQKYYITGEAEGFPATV

[30] = target: Adenosine receptor A2a (Homo sapiens) (UniProt P29274); test: Inhibition of human adenosine A2 receptor at 10 uM by radioligand displacement assay; summary of the method: as §1
Sequence of Adenosine receptor A2a (Homo sapiens) (P29274 whole entry): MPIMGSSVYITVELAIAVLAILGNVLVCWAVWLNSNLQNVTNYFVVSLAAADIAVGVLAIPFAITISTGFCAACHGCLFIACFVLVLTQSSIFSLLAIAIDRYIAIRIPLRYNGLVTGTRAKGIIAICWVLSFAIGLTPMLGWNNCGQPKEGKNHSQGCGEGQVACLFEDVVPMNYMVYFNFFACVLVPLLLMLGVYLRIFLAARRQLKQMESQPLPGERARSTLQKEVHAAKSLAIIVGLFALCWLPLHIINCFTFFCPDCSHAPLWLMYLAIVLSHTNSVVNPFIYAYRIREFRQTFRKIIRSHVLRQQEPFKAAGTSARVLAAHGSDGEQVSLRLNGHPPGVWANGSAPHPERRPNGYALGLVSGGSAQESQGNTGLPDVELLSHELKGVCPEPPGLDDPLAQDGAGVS

[31] = target: Gamma-aminobutyric acid type B receptor subunit 1 (Homo sapiens) (UniProt Q9UBS5); test: Inhibition of human GABAB1A receptor at 10 uM by radioligand displacement assay; summary of the method: as §1
Sequence of Gamma-aminobutyric acid type B receptor subunit 1 (Homo sapiens) (Q9UBS5 whole entry): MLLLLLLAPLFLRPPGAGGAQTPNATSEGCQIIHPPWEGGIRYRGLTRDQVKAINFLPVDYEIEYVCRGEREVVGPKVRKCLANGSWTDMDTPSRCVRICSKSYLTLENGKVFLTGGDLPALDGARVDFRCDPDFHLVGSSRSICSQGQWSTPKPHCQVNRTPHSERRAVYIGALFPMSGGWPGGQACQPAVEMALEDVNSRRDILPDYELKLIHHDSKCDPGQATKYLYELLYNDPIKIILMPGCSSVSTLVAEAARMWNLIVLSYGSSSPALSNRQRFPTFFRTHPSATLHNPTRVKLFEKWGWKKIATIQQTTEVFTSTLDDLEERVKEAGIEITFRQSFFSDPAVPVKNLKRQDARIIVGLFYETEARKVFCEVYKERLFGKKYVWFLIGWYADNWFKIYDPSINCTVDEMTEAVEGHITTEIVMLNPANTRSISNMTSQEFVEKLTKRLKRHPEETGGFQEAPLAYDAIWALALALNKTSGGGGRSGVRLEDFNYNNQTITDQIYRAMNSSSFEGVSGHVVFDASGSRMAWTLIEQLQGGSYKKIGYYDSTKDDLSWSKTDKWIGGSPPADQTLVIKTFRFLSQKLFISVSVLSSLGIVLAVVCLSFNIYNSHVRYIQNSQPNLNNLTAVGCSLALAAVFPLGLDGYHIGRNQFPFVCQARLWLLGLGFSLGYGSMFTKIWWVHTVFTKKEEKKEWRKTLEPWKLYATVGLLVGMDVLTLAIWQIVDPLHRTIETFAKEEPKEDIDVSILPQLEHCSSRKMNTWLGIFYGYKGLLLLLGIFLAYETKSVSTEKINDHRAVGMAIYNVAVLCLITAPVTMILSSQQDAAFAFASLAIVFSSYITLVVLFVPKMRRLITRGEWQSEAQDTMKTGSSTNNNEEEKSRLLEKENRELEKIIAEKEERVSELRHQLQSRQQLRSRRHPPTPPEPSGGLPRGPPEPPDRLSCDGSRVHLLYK

Sequence of Pyroglutamylated RF-amide peptide receptor (Homo sapiens) (Q96P65 whole entry): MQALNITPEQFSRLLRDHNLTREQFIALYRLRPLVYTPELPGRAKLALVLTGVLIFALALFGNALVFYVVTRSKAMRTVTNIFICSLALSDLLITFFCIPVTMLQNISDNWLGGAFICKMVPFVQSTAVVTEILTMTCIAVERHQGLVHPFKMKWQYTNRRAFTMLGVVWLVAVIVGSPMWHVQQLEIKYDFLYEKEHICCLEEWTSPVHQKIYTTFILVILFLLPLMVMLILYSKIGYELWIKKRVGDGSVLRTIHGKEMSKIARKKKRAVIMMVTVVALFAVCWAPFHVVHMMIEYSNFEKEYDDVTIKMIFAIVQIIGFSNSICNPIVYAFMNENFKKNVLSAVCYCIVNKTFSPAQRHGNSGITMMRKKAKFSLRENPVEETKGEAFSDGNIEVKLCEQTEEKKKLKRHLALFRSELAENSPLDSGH

O=c1cc(COc2cc(Cl)cc(Cl)c2)[nH][nH]1
inhibition [1]: 3% | inhibition [2]: -1% | inhibition [3]: 3% | inhibition [4]: Active | inhibition (Homo sapiens [5]): -3% | inhibition (Rattus norvegicus [6]): 3% | inhibition (Homo sapiens [7]): 5% | t1/2 [8]: 1.55 h | Survival (Mus musculus [9]): 129.2 days | inhibition (Rattus norvegicus [10]): 12% | Survival (Mus musculus [11]): 135 days | inhibition [12]: 11% | inhibition (Mus musculus [13]): 3% | AUC(0-t) [14]: 179 ng·h/mL | clearance [15]: 92 mL/min/kg | inhibition [16]: 3% | Activity (Mus musculus [17]): Dose-dependent effect | inhibition (Rattus norvegicus [18]): 5% | concentration at 3 h [19]: 342 µM | PPB (Plasma): 98% | inhibition [20]: 3% | inhibition at 10 µM [21]: -5% | Papp (Caco-2): 36.7 ×10⁻⁶ cm/s | inhibition (Oryctolagus cuniculus): 1% | inhibition [22]: -3% | efflux ratio [23]: 0.4 | inhibition [24]: -9% | IC50 (Cytochrome P450 2C19): 20 µM | F (Rattus norvegicus [25]): 27% | Activity (Cerebral cortex neuron): Active | inhibition [26]: 3% | MTD [27]: 75 mg/kg | inhibition [28]: 25% | inhibition [29]: 10% | inhibition [30]: -2% | inhibition [31]: -7%
